The text below walks through data of paper PMC3246390 (Organic & biomolecular chemistry, 2011).

“Also recorded” adds a separate entry of the source. Where two headings read alike, the source gives them in different places.

Test [1] deals with T1, mouse Vα14Vβ8.2 NKT TCR (glycolipid presented by mouse CD1d) (Mus musculus, UniProt P11609).
T1 sequence (P11609 19-297): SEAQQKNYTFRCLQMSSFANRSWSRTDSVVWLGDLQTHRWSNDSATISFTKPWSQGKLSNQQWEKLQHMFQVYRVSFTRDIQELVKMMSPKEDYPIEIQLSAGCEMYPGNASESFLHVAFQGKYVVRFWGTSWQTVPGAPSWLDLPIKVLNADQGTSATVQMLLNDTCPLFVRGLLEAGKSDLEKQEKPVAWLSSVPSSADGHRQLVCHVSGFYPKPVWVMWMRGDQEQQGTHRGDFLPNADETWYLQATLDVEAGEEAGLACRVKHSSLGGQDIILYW
T1 sequence (P01887 21-119 partner): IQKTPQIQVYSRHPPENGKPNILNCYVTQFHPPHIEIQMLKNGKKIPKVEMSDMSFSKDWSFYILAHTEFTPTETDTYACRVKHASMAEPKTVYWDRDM
T1 sequence (P01849 1-110 partner): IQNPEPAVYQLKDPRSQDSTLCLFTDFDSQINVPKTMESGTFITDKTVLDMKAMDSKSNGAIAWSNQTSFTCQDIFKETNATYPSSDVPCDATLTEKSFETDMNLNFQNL
The test is classed as binding. The note with it: for Kass / Kdiss: Langmuir 1:1 model; for Kdiss: TCR dissociation from mouse CD1d-glycolipid complex.

The test system of test [2] is mice. The note with it: cited from earlier work.
Test [3] relates to mice. It is filed as in vivo. The note with it: 5 µg intraperitoneal; for cytokine secretion (INF-γ and IL-4): IL-4 at 4h and INF-γ at 16h. In short, it runs like this:
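Each mouse received an intraperitoneal injection of 5 µg glycolipid (6"-modified α-GalCer analogues, galacturonic acid and α-d-fucopyranosyl types). Serum IL-4 was measured at 4 h and serum INF-γ at 16 h after injection.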

Test [4] deals with mice. The note with it: i.v. administration; cited from earlier work.
Test [5] deals with lung and breast cancer in mice. The note with it: lung and breast cancer (GSL-1’: mice bearing lung cancer, equal doses); cited from earlier work.
The mark [6] stands for this setting: SPR, TCR binding to mouse CD1d-glycolipid complex.
[7] abbreviates: read-out: KD(Kdiss/Kass), SPR, TCR binding to mouse CD1d-glycolipid complex.

In turn, “1-O-(6-deoxy-α-D-galactopyranosyl)-2-hexacosylamino-octadecane-1,3,4-triol [compound 4]” came in with a Kass in test [1] (setting [6]) of 80000 ± 3000 M⁻¹ s⁻¹. The compound further yielded a Kdiss in test [1] (SPR) of 0.00526 ± 0.00029 s⁻¹. In addition, the Kd in test [1] (setting [7]) is 64.8 ± 6 nM. For the same compound, in the test on mice [2], the “IFN-γ induction compared to α-GalCer” value is reported as “superior to α-GalCer”.

Consider “1-O-(6-deoxy-α-D-galactopyranosyl)-2-hexacosylamino-octadecane-1,3,4-triol [compound 12]”, for which, in the test with mice [3] (serum), the “cytokine secretion (INF-γ and IL-4)” value is given as “weak cytokine secretion; also recorded: low cytokine release”. Moreover, the Kass in test [1] (setting [6]) was 100000 ± 20000 M⁻¹ s⁻¹. Moreover, the Kdiss in test [1] (SPR) turned out to be 0.00648 ± 0.0018 s⁻¹. The Kd in test [1] (setting [7]) came to 74.4 ± 25 nM.

As for “1-O-(α-D-galactopyranosyluronate)-2-hexacosylamino-octadecane-1,3,4-triol [compound 13]”, the “cytokine secretion (INF-γ and IL-4)” value in the test with mice [3] (serum) is listed as “minor cytokine secretion”. Further, the “secretion of INF-γ compared to α-GalCer” value with mice [4] was “drastically lower secretion of INF-γ”. In test [1] (setting [6]), this compound yielded a Kass of 100000 ± 9000 M⁻¹ s⁻¹. The Kd in test [1] (setting [7]) was found to be 165 ± 38.3 nM. Besides, the “efficacy towards cancer compared to α-GalCer” value in test [5] is “more effective”.

For `CCCCCCCCCCCCCCCCCCCCCCCCCC(=O)N[C@@H](CO[C@H]1O[C@H](CO)[C@H](O)[C@H](O)[C@H]1O)[C@H](O)[C@H](O)CCCCCCCCCCCCCC` [KRN7000 (1), α-galactosylceramide, reference compound], in test [1], the Kd is 11.2 ± 0.2 nM. Moreover, the kon in test [1] (read-out: Kass) stood at 130000 M⁻¹ s⁻¹. Further, the koff in test [1] (read-out: Kdiss) was determined as 0.00145 s⁻¹.

Regarding `CCCCCCCCCCCCCCC(O)C(O)C(CO[C@H]1O[C@H](C(=O)O)[C@H](O)[C@H](O)[C@H]1O)NC(=O)CCCCCc1ccccc1` (stereo partly drawn) [compound 14, 1-O-(α-D-galactopyranosyluronate)-2-(6-phenylhexanoyl)amino-octadecane-1,3,4-triol], in the test on mice [3] (serum), the “cytokine secretion (INF-γ and IL-4)” value is “abolishes all activity; also recorded: low cytokine release”. The compound further had a Kass in test [1] (setting [6]) of 110000 ± 6000 M⁻¹ s⁻¹. This compound also yielded a Kdiss in test [1] (SPR) of 0.00811 ± 0.0012 s⁻¹. Further, the Kd in test [1] (setting [7]) was 75.3 ± 15.2 nM.

Consider “α-C-GalCer [compound 3, reference compound]”, for which the Th1/Th2 polarization entry with mice [3] (INF-γ versus IL-4) was “no polarization”. In the test on mice [3] (serum, measured at 4h), the “IL-4 secretion (Th2 response)” value is on record as “strong Th2 response”. Besides, in the test with mice [3] (serum, measured at 16h), the INF-γ secretion entry was “superior INF-γ inducer”.
